Experimental data published in the M2OR odorant receptor database.

Assays:
Settings in all cases: stereoisomer not certain
OR5D13 (Homo sapiens) = OR5D13 (Homo sapiens) (UniProt Q8NGL4)
In short: (§1)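 Each entry records the cell line, G-protein, co-transfected protein and tags used. Methods varied with the source, often transient luciferase assays in mammalian cell lines. A receptor–molecule pair is called responsive (active) if the original authors judged its signal statistically different from baseline and non-responsive (inactive) otherwise.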

OR5D14 (Homo sapiens) = OR5D14 (Homo sapiens) (UniProt Q8NGL3)
OR5D14 (Homo sapiens), sequence (Q8NGL3 whole entry): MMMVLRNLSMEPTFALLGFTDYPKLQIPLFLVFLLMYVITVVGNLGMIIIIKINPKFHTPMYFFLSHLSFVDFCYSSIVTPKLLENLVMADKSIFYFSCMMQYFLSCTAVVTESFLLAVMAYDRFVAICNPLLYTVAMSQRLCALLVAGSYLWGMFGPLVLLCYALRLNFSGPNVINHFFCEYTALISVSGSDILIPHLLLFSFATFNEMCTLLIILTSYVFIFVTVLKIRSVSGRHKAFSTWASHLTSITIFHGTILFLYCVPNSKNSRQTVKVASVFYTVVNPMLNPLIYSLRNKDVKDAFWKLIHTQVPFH
In short: as §1

OR5D16 (Homo sapiens) = OR5D16 (Homo sapiens) (UniProt Q8NGK9)
OR5D16 (Homo sapiens), sequence (Q8NGK9 whole entry): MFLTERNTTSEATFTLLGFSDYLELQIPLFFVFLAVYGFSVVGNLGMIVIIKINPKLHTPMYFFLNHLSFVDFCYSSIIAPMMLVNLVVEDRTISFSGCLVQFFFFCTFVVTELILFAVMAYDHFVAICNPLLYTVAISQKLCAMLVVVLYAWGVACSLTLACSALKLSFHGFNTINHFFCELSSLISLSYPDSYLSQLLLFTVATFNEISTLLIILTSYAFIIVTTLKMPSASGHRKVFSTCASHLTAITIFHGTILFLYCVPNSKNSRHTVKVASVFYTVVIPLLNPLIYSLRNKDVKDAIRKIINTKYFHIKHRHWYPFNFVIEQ
In short: as §1

OR5D18 (Homo sapiens) = OR5D18 (Homo sapiens) (UniProt Q8NGL1)
OR5D18 (Homo sapiens), sequence (Q8NGL1 whole entry): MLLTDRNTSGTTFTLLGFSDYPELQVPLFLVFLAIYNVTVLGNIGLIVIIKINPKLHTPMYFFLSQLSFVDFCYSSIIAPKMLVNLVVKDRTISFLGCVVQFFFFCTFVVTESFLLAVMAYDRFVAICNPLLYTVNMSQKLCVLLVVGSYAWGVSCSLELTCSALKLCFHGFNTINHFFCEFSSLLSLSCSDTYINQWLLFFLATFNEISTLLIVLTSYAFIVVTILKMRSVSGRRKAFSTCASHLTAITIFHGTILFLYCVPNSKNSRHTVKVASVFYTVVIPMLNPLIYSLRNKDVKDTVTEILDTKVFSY
In short: as §1

OR5F1 (Homo sapiens) = OR5F1 (Homo sapiens) (UniProt O95221)
OR5F1 (Homo sapiens), sequence (O95221 whole entry): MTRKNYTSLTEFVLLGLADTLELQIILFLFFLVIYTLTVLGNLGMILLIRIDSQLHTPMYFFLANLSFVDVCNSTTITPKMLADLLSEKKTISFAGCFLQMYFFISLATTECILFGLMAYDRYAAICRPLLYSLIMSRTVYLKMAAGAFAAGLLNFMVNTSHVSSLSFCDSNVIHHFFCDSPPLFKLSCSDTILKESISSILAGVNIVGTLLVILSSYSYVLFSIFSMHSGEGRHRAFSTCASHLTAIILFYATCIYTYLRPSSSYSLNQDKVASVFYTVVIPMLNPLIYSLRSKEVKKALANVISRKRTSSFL
In short: as §1

OR5DD C62Y = test system: OR5DD C62Y
OR5DD C62Y, sequence (as listed by the source, stated change not applied): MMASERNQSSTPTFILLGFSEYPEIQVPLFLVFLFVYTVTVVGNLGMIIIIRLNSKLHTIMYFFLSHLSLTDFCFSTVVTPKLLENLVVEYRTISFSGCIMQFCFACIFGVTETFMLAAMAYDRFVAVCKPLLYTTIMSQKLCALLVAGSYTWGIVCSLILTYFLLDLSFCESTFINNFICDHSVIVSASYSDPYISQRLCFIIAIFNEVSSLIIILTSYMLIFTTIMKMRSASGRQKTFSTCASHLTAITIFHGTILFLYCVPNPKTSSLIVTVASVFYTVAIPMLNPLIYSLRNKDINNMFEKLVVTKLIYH
In short: as §1

OR5DE S249A L290P = test system: OR5DE S249A L290P
In short: as §1

OR5DG A156T = test system: OR5DG A156T
OR5DG A156T, sequence (as listed by the source, stated change not applied): as the sequence (Q8NGK9 whole entry) above, with A156T counted along it
In short: as §1

OR5DI = test system: OR5DI
OR5DI, sequence (as listed by the source): as the sequence (Q8NGL1 whole entry) above, with N136D counted along it
In short: as §1

OR5F1 = test system: OR5F1
OR5F1, sequence (as listed by the source): as the sequence (O95221 whole entry) above, with S294N counted along it
In short: as §1

Measured: odorant receptor agonist call

OR5D13 (Homo sapiens), sequence (Q8NGL4 whole entry): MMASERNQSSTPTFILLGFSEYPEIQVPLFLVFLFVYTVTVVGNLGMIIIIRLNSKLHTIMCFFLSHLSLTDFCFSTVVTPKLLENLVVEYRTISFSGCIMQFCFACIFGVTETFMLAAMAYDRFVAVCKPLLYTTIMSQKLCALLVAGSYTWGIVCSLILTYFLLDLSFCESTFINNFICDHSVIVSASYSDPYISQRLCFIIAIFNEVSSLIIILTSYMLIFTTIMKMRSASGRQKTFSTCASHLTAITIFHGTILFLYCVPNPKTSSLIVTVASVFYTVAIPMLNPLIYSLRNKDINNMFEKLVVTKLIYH

Cc1c([N+](=O)[O-])c(C)c([N+](=O)[O-])c(C(C)(C)C)c1[N+](=O)[O-]
inactive: OR5D13 (Homo sapiens) | OR5D14 (Homo sapiens) | OR5D16 (Homo sapiens) | OR5D18 (Homo sapiens) | OR5F1 (Homo sapiens)

C=CCOC(=O)Cc1ccccc1
inactive: all assays above
